Data from ChEMBL document CHEMBL4373680, “Small antibacterial molecules highly active against drug-resistant Staphylococcus aureus” (Medchemcomm, 2019).

Test system: Staphylococcus aureus
Experiment: Antibiofilm activity against Staphylococcus aureus R3545 assessed as bacterial cell viability by measuring log reduction in bacterial colony forming units at 16 ug/ml incubated for 24 hrs followed by plating on agar plate for 24 hrs
Format: functional
Summary of the method: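 Mid-log MRSA diluted to 10⁵ CFU/mL in nutrient broth with 1% glucose and 1% NaCl. Biofilms grown on glass coverslips 24 h at 37 °C, static. PBS-washed biofilms treated with compound in biofilm medium 24 h at 37 °C, static; medium-only control. Cells detached with trypsin-EDTA (1:4 in saline) for 15 min, ten-fold diluted, plated on NB agar 24 h; viable counts compared with untreated.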

CCCCCCNC(=O)C[N+](C)(CCO)CCCCCCCCCCCC[N+](C)(CCO)CC(=O)NCCCCCC.O=C([O-])C(F)(F)F.O=C([O-])C(F)(F)F (stereo unspecified)
Activity: >4 log10CFU/ml
